Measurements: ChEMBL document CHEMBL3526081 (Drug Metab Dispos, 2011)

Columns and labels:
Liver microsome [1] = assay: Ratio of Vmax/Km in human liver microsomes assessed as 1alpha-hydroxylcinobufagin formation at 100 uM […] by UFLC-ESI-MS analysis; type: ADME; conditions: 0.5 h
[2] = Drug metabolism in cynomolgus monkey liver microsomes assessed as 1alpha-hydroxylcinobufagin formation at 100 uM at 37 degC after 30 mins by UFLC-ESI-MS analysis; type: ADME, Macaca fascicularis; conditions: 0.5 h, read-out: Km(app)
Outline: (§1)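 Liver microsomes (0.3 mg protein/ml) incubated with 100 µM substrate at 37°C for 30 min, in 100 mM potassium phosphate pH 7.4 with NADPH-generating system (1 mM NADP+, 10 mM glucose 6-phosphate, 1 unit/ml G6PDH, 4 mM MgCl2). Acetonitrile ≤1% final. Stopped with ice-cold acetonitrile and centrifuged. Metabolites identified by UFLC-ESI-MS and quantified by UFLC-DAD at 294 nm against authentic standard curves.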

[3] = Drug metabolism in Swiss-Hauschka (ICR) mouse liver microsomes assessed as 1alpha-hydroxylcinobufagin formation at 100 uM at 37 degC after 30 mins by UFLC-ESI-MS analysis in presence of 1 uM ketoconazole CYP3A4 inhibitor; type: ADME; conditions: 0.5 h
Outline: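 Chemical inhibition: selective P450 inhibitors (furafylline, sulfaphenazole, ketoconazole) added to liver microsome incubations in 100 mM potassium phosphate pH 7.4 with NADPH-generating system at 37°C. Hydroxylated metabolite formation quantified by UFLC at 294 nm against standards. Mean ± S.D. of three experiments in duplicate.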

Liver microsome [4] = assay: Drug metabolism in human liver microsomes assessed as 5beta-hydroxylcinobufaginn formation per mg of protein at 100 uM […] by UFLC-ESI-MS analysis; type: ADME; conditions: 0.5 h
[5] = Drug metabolism in Swiss-Hauschka (ICR) mouse liver microsomes assessed as 1alpha-hydroxylcinobufagin formation at 100 uM at 37 degC after 30 mins by UFLC-ESI-MS analysis; type: ADME; conditions: 0.5 h, read-out: Km(app); outline: as §1
[6] = Drug metabolism in Colony-bred Chinese Bama minipig liver microsomes assessed as 5beta-hydroxylcinobufaginn formation per mg of protein at 100 uM at 37 degC after 30 mins by UFLC-ESI-MS analysis; type: ADME, Sus scrofa; conditions: pig, 0.5 h; outline: as §1

For `CC(=O)O[C@H]1[C@H]2O[C@]23[C@@H]2CC[C@@H]4C[C@@H](O)CC[C@]4(C)[C@H]2CC[C@]3(C)[C@H]1c1ccc(=O)oc1` [CINOBUFAGIN], the Vmax/Km (Liver microsome [1]) was 47.2 µL/min/mg, the Km [2] was 34.2 µM and the Drug metabolism [3] was “metabolite_not_detected”. It also gave a Vmax (Liver microsome [4]) of 1.17 nmol/min/mg, a Km [5] of 14.1 µM and a Vmax [6] of 0.65 nmol/min/mg.
